# Results collected from several papers.
# Target: Serine/threonine-protein kinase PAK 5 (PAK5, Homo sapiens, UniProt Q9P286)
Structure (SMILES),assay,conditions,remaining binding [%]
c1cncc(-c2cccc(Nc3nccc(NC4CCCCC4)n3)c2)c1,"binding, competition with immobilised ligand",10 µM,76
C[C@@H]1CCN(c2nccc(-c3cnn4ncccc34)n2)C1,binding,1 µM,90
C[C@@H](c1ccc(-n2cnc3c(N)ncnc32)cc1)N1CCc2nn(C)c(Cc3ccccc3)c2C1=O,"binding, competition with immobilised ligand",0.1 µM,69
COc1ncc2cc3ccccc3nc2c1C#N,"cell-free assay, competition with immobilised ligand",5 µM,100
CN(C)CC#Cc1ccc(OCCCc2sc(N3CCc4cccc(C(=O)Nc5nc6ccccc6s5)c4C3)nc2C(=O)O)c(F)c1,"cell-free assay, competition with immobilised ligand",1 µM,91
N[C@H]1CCN(c2nccc(-c3cnn4ncccc34)n2)C1,binding,1 µM,100
O=C(c1ccc(Nc2ncc(Cl)c(-c3cc4ccccc4s3)n2)cc1)N1CCC(N2CCCC2)CC1,"binding, competition with immobilised ligand",1 µM,77
CC1=C(C#N)C(c2ccc3c(c2)c(NC(=O)c2ccccc2C)nn3C)C(C#N)=C(C)N1,"cell-free assay, competition with immobilised ligand",1 µM,100
CN(C)c1nccc(-c2cnn3ncccc23)n1,binding,1 µM,92
Nc1ncc2c(n1)-c1c([nH]c3ccc(C#CC4CC4)cc13)CCCC2,"binding, competition with immobilised ligand",1 µM,97
C[C@@H]1CN(c2cc(-c3n[nH]c4ccc(OC5(C)CC5)cc34)ncn2)C[C@H](C)O1,"cell-free assay, competition with immobilised ligand",0.1 µM,86
CN(CCCC(F)(F)F)c1nccc(-c2cnn3ncccc23)n1,binding,1 µM,100
COc1cnc(Nc2cccc(S(N)(=O)=O)c2)nc1N1CCN(c2ccccc2)C(=O)C1,"binding, competition with immobilised ligand",1 µM,82
O=C(Nc1c[nH]nc1C(=O)NC1CCNCC1)c1cc(F)cc(F)c1,"binding, competition with immobilised ligand",1 µM,100
Cc1cnn2ncc(-c3ccnc(N(C)C)n3)c2c1,binding,1 µM,0
CS(=O)(=O)c1cc(C2(NC(=O)c3cncc4c3cnn4-c3ccc(F)cc3)CC2)ccn1,"cell-free assay, competition with immobilised ligand",1 µM,100
O=C(c1ccc(Nc2ncc(Cl)c(-c3ccc(Cl)s3)n2)cc1)N1CCC(N2CCCC2)CC1,"binding, competition with immobilised ligand",1 µM,58
COc1ccc2c(O[C@@H]3C[C@H]4C(=O)N[C@]5(C(=O)O)CC5/C=C\CCCCC[C@H](NC(=O)OC5CCCC5)C(=O)N4C3)cc(-c3csc(NC(=O)C(C)C)n3)nc2c1C (stereo partly drawn),"cell-free assay, competition with immobilised ligand",1 µM,100
F[C@@H]1CCN(c2nccc(-c3cnn4ncccc34)n2)C1,binding,1 µM,100
CS(=O)(=O)N1CCCC(NC(=O)[C@H](CCC2CCCCC2)NC(=O)c2ccc(CNc3ncnc4c3nnn4-c3ccccc3)cc2)C1 (stereo partly drawn),"cell-free assay, competition with immobilised ligand",0.1 µM,100
O=C(NCCCN1CCOCC1)c1ccc(Nc2nccc(-c3cc4ccccc4s3)n2)cc1,"binding, competition with immobilised ligand",1 µM,81
